Compound activity (PubChem BioAssay)
NF-kB neuron act = activators of NF-kB expression in neurons, primary screen, cell-based, HTS. human neuronal cells, NF-kB reporter expression; stronger effect = higher value. fold change at 12.5 µM. 190,000 tested, 1.6% active; in the data active means fold change above about 3.3
STAT3 act = IL-6 driven STAT3 reporter potentiators, primary screen, U3A cells, luciferase, luminescence, MLSCN library | activation (% of control), % at 5.6 µM | AID 871, 2007 | IL-6 STAT3-luciferase reporter; 100% = signal with IL-6 EC80 alone | 190,000 tested, 0.91% active;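 active means activation above the screen-wide mean of compound activation plus 3 SD, cut at about 130% in these data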;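 further: 0% = background luminescence of wells with medium and substrate only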
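Test system: human U3A cells carrying STAT3-luciferase construct; control set: IL-6-only wells as 100% reference; timing: compound pre-incubation 1 h before IL-6, then 6 h stimulation at 37 °C; also added: IL-6 stimulus at 33 ng/mL final; evaluation: % activation versus median of IL-6-stimulated wells; detection: reporter luminescence signal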
STAT1 blocker = STAT1 signaling inhibitors, primary screen, cell-based, HTS, luciferase reporter; NIH 3T3 STAT1-luciferase reporter, IFN-gamma, luminescence; inhibition, % at 5.5 µM; 200,000 tested, 0.35% active; AID 920, 2007;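 active means inhibition above a set limit, the mean inhibition across all tested compounds plus 3 SD, cut at about 34% in these data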;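 further: 0% = IFN-gamma with DMSO and 100% = IFN-gamma with 300 µM nifuroxazide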
STAT1 activator = STAT1 signaling activators, primary screen, cell-based, HTS, luciferase reporter; AID 932, 2007; activation (% of control), % at 5.5 µM; NIH 3T3 STAT1-luciferase reporter, IFN-gamma, luminescence; 100% = IFN-gamma alone, no compound; 200,000 tested, 2.6% active;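 active means activation above the screen-wide mean activation plus 3 SD, cut at about 130% in these data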;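 further: raw ratio to IFN-gamma control signal so 100% means no change and 0% no light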
APP 5'UTR act = activators of APP 5'UTR luciferase reporter, primary screen, SH-SY5Y cells; AID 1276, 2008; SH-SY5Y APP 5'UTR luciferase reporter, luminescence; zero percent = DMSO vehicle wells; 190,000 tested, 1% active; activation, % at 2 µM;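 active means activation above a set limit, based on mean plus 3 SD of controls, cut at about 140% in these data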
STAT3 inh-1 = IL-6 driven STAT3 reporter inhibitors, primary screen, U3A cells, luciferase, luminescence, MLSCN library; IL-6 STAT3-luciferase reporter; host cell line lacks STAT1; inhibition, % at 5.5 µM; 190,000 tested, 0.89% active; AID 862, 2007;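 active means inhibition above the mean inhibition across all screened compounds plus 3 SD, cut at about 44% in these data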;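 further: 0% = DMSO only wells and 100% = 100 µM nifuroxazide control wells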
STAT3 inh-2 = STAT3 reporter inhibitors, retest of hits, confirmation, U3A cells, luciferase, luminescence. 1,200 tested, 45% active. IL-6 STAT3 luciferase reporter; cell line lacks STAT1. shares compounds with STAT3 inh-1. inhibition, % at 5.7 µM. AID 1265, 2008;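 active means inhibition above the hit cutoff computed for the primary STAT3 screen, cut at about 44% in these data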;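 further: 0% = IL-6 plus DMSO and 100% = IL-6 plus nifuroxazide control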
NFkB inh 2 = NF-kB reporter inhibitors in human cells, confirmation, counter-screen for STAT3 inhibitor project, cell-based, HEK293T, luciferase, TNF-alpha stimulus; 1,200 tested, 36% active; TNF-alpha induced; shares compounds with STAT3 inh-1; inhibition, % at 5.7 µM;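 active means inhibition above the mean of solvent-only control wells plus 3 SD, cutoff set per campaign, cut at about 13% in these data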;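 further: 0% = TNF-alpha with DMSO and 100% = TNF-alpha with MG high control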
STAT1 inh STAT3c = STAT1 reporter inhibitors, IFN-gamma induced, confirmation, counter-screen for STAT3 inhibitor project, cell-based, NIH 3T3, luciferase luminescence | shares compounds with STAT3 inh-1 | NIH 3T3 STAT1-luciferase reporter | inhibition, % at 5.7 µM | 1,200 tested, 27% active | AID 1317, 2008;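 active means inhibition above the mean plus 3 SD of solvent-only control wells, limit set per screening run, cut at about 16% in these data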;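 further: 0% = DMSO with IFN-gamma and 100% = nifuroxazide control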
* hit, by the source's call; · = no result shown. In the library only some 4.9% were active in any assay of this set; here they are far more common.

SMILES | NF-kB neuron act | STAT3 act | STAT1 blocker | STAT1 activator | APP 5'UTR act | STAT3 inh-1 | others
CNCc1ccccc1OCc1ccccc1F | 1.08 | 100.4 | 2.5 | 94.8 | -2.6 | 4.2
COc1ccc(N=CC2=C(O)c3ccccc3C2=O)cc1 | 1.38 | 23.2 | 14.9 | 95.9 | 137.3* | 92.2* | STAT3 inh-2=11.8;NFkB inh 2=24.6*;STAT1 inh STAT3c=-132.6
Cc1cccc(-n2ncc3c(N(CCO)CCO)ncnc32)c1 | 1.79 | 109.1 | -30.8 | 129.9* | 72.8 | -11.0
O=[N+]([O-])c1ccccc1NC(=S)N/N=C/c1ccc(O)c(O)c1 | · | 44.1 | -56.2 | 148.4* | 150.2* | 67.7* | STAT3 inh-2=48.1*;NFkB inh 2=-8.7;STAT1 inh STAT3c=-47.0
O=c1[nH]c(SCc2ccc([N+](=O)[O-])cc2)nc2[nH]ncc12 | 0.68 | 108.5 | -11.3 | 108.6 | 15.2 | -2.4
CCN1/C(=C/c2ccc3cc(C)ccc3[n+]2CC)Sc2ccccc21 | 0.17 | 24.1 | 25.9 | 77.0 | -80.6 | 90.6* | STAT3 inh-2=87.6*;NFkB inh 2=37.1*;STAT1 inh STAT3c=21.0*
NNC(=O)c1cccc(COc2ccccc2Br)c1 | 2.53 | 38.7 | 21.6 | 80.2 | 173.1* | 71.4* | STAT3 inh-2=60.6*;NFkB inh 2=-9.6;STAT1 inh STAT3c=10.0
O=C(CN1C(=O)NC2(CCCCCC2)C1=O)Nc1ccc(S(=O)(=O)N2CCOCC2)cc1 | 0.98 | 109.0 | 0.4 | 99.6 | 25.2 | -10.6
CC1CCCCC1NS(=O)(=O)c1ccc(S(=O)(=O)NCc2ccncc2)cc1 (centres undefined) | 0.79 | 43.5 | 25.8 | 76.6 | 0.6 | 73.3* | STAT3 inh-2=48.1*;NFkB inh 2=9.2;STAT1 inh STAT3c=11.8
CC1CCN(S(=O)(=O)c2ccc(C(=O)NCc3cccnc3)cc2)CC1 | 1.04 | 95.7 | 0.4 | 100.2 | 23.0 | 5.9
CCOC(=O)CN1C(=O)C2(OCCCO2)c2ccccc21 | 1.7 | 106.2 | -4.9 | 104.5 | 14.4 | -4.8
Nc1ccc(C(=O)Nc2nc3ccccc3s2)cc1 | 3.9* | 61.6 | -27.9 | 125.0 | 159.5* | 51.1* | STAT3 inh-2=1.9;NFkB inh 2=-40.1;STAT1 inh STAT3c=-172.8
Cc1c(C(=O)N2CCc3ccccc3C2)sc2nc(-c3ccccc3)cn12 | 1.28 | 100.9 | -0.6 | 100.6 | 7.4 | 2.1
O=C(Nc1ccc2c(c1)nc1n2CCSC1)c1ccco1 | 2.82 | 50.6 | 4.1 | 96.2 | 110.2 | 63.2* | STAT3 inh-2=23.7;NFkB inh 2=-16.4;STAT1 inh STAT3c=-38.5
COC(=O)c1ccccc1N1CCS(=O)(=O)CC1 | 0.97 | 101.0 | -10.3 | 108.4 | 3.9 | 6.0
CC[n+]1c(C=C2C=C(C)OC(C)=C2)sc2ccccc21 | 0.85 | 30.8 | 29.0 | 73.9 | -8.7 | 84.1* | STAT3 inh-2=85.2*;NFkB inh 2=26.6*;STAT1 inh STAT3c=4.0
Cc1ccc2c(COC(=O)C3=COCCO3)cc(=O)oc2c1 | 3.04 | 67.8 | -35.8 | 132.5* | 49.5 | 43.5* | STAT3 inh-2=-2.8;NFkB inh 2=-33.9;STAT1 inh STAT3c=-81.4
Cc1nc(NCc2ccccn2)c2ccccc2n1 | 0.71 | 61.9 | 17.5 | 83.8 | -28.9 | 48.6* | STAT3 inh-2=32.4;NFkB inh 2=1.2;STAT1 inh STAT3c=11.8
COc1ccc(C(=O)Nn2c(SCC(=O)NC3CCCCC3)nc3ccccc3c2=O)cc1 | 1.56 | 60.5 | 28.4 | 73.9 | 109.9 | 51.3* | STAT3 inh-2=8.9;NFkB inh 2=-2.4;STAT1 inh STAT3c=-54.3
O=C(COc1ccc(/C=N/NC(=O)C(=O)N2CCCCCC2)cc1)Nc1ccccc1Cl | 1.11 | 88.3 | -0.8 | 100.7 | -3.2 | 12.5
COc1ccc(C(=O)Nc2ccccc2C(=O)N/N=C/c2ccco2)cc1 | 1.18 | 60.4 | 29.0 | 74.4 | 17.4 | 48.5* | STAT3 inh-2=2.2;NFkB inh 2=17.9*;STAT1 inh STAT3c=20.0*
CCOc1ncccc1C(=O)Nc1nc(SC)ns1 | 0.91 | 121.0 | -27.4 | 123.9 | 27.4 | -16.9
c1ccc(-c2nnc(-c3ccccn3)nc2NC2CCCCC2)cc1 | 0.83 | 95.4 | -3.0 | 102.7 | -76.7 | 7.2
OC1(c2ccc(OC(F)F)cc2)CSC(=Nc2cccnc2)N1C1CC1 (centres undefined) | 0.96 | 59.8 | 14.6 | 86.8 | -2.5 | 53.2* | STAT3 inh-2=39.7;NFkB inh 2=3.2;STAT1 inh STAT3c=9.6
CCc1nc(Nc2ccc(OC)c(OC)c2)c2nnn(Cc3ccccc3Cl)c2n1 | 1.36 | 46.2 | 23.6 | 78.3 | -10.5 | 67.1* | STAT3 inh-2=57.8*;NFkB inh 2=17.1*;STAT1 inh STAT3c=19.4*
SMILES | NF-kB neuron act | STAT3 act | STAT1 blocker | STAT1 activator | APP 5'UTR act | STAT3 inh-1 | others
CCC(=O)Nc1ccc(C(=O)CN2CCC(C)CC2)cc1 | 1.14 | 106.0 | -6.7 | 104.2 | 3.4 | 2.1
c1ccc(CCN(Cc2ccccc2)C2CCN(C3CCCC3)CC2)cc1 | 0.83 | 103.0 | 3.7 | 95.8 | 6.9 | 8.2
COc1ccc(NC(=S)N(CCCN2CCCC2)Cc2cccn2Cc2ccc(Cl)cc2)cc1Cl | 0.75 | 97.7 | 2.1 | 97.3 | -10.0 | 13.6
COc1ccc2c(=O)c(-c3nc(C)cs3)coc2c1 | 5.89* | 58.6 | -16.2 | 119.6 | 96.5 | 51.3* | STAT3 inh-2=4.1;NFkB inh 2=-16.7;STAT1 inh STAT3c=-103.2
CNc1nc(OC)nc(N(C#N)CN2C(=O)c3ccccc3S2(=O)=O)n1 | 1.37 | 97.9 | 3.5 | 96.3 | -21.5 | 7.9
O=C(Nc1nccs1)c1ccc(S(=O)(=O)NCC2CCCCC2)cc1 | 1.05 | 44.8 | 5.4 | 95.1 | -7.3 | 71.4* | STAT3 inh-2=54.9*;NFkB inh 2=10.9;STAT1 inh STAT3c=3.4
CCOC(=O)N1CCN(c2ccc(N3C(=O)CCCC3=O)cc2[N+](=O)[O-])CC1 | 1.25 | 97.2 | 3.0 | 96.8 | -2.1 | 5.6
CC(=O)c1ccc(N2CCN(C(=S)Nc3ccc(Oc4ccccc4)cc3)CC2)cc1 | 0.68 | 35.5 | 18.1 | 82.8 | 3.8 | 77.5* | STAT3 inh-2=60.9*;NFkB inh 2=20.2*;STAT1 inh STAT3c=11.6
O=C1C(C=Nc2ccccc2O)=C(O)c2ccccc21 | 5.01* | 58.5 | 2.0 | 98.2 | 113.8 | 49.3* | STAT3 inh-2=-57.2;NFkB inh 2=-30.2;STAT1 inh STAT3c=-10.7
Cc1nc(SCC(=O)Nc2nc3ccccc3s2)c(C#N)c(C)c1C | 0.13 | 27.4 | 57.9* | 48.5 | -64.1 | 87.7*
CC(C)Nc1ncnc2c1cnn2-c1ccc(Cl)cc1 | 1.12 | 54.5 | 5.1 | 92.7 | 154.6* | 55.3* | STAT3 inh-2=16.3;NFkB inh 2=-31.4;STAT1 inh STAT3c=-186.3
Cc1cc2occ(CC(=O)NC3=NCCS3)c2cc1C(C)C | 1.07 | 96.9 | -3.1 | 102.8 | -10.1 | 6.1
Cc1ccc(C(=O)N/N=C(\CC(C)C)c2ccccc2)cc1 | 0.72 | 105.6 | -17.4 | 115.5 | -6.2 | -6.3
Cc1snc(SCC(=O)c2ccc(Cl)cc2)c1C#N | 2.55 | 88.8 | -13.3 | 112.0 | 100.9 | 19.0
Cc1ccc(-c2nn(-c3ccccc3)cc2/C=N/NC(=O)c2ccc(Br)o2)cc1 | 0.95 | 68.8 | -3.7 | 103.3 | 10.1 | 45.8* | STAT3 inh-2=28.4;NFkB inh 2=9.5;STAT1 inh STAT3c=-11.5
Cc1nc2ccc(NC(=O)c3cc(S(=O)(=O)N(C)c4ccccc4)ccc3Cl)cc2s1 | 0.81 | 55.9 | 20.6 | 81.2 | -11.2 | 54.7* | STAT3 inh-2=64.5*;NFkB inh 2=26.1*;STAT1 inh STAT3c=26.6*
C=CCNc1nc2c(c(=O)n(C)c(=O)n2C)n1CCCCCC | 0.8 | 54.6 | 28.1 | 74.1 | -16.0 | 54.4* | STAT3 inh-2=64.3*;NFkB inh 2=14.9*;STAT1 inh STAT3c=29.7*
